The target of assay [1] is Transforming protein RhoA/Rho-related GTP-binding protein RhoC (Homo sapiens, UniProt P61586+P08134). Description: Inhibition of RhoA/C-mediated transcriptional response in human PC3 cells by serum response factor-luciferase reporter gene assay. In kind it is cell-based. Conditions: pc-3. For orientation: In a reporter assay the amount or activity of a reporter protein is the signal.

Assay [2] concerns PC-3. Description: Cytotoxicity against human PC3 cells assessed as inhibition of mitochondrial metabolism at 100 uM by WST-1 assay. In kind it is functional. (In general: Tetrazolium assays rely on reduction of a dye to a coloured formazan, in cell work by metabolically active cells.)
The test system of assay [3] is PC-3. Description: Cytotoxicity against human PC3 cells assessed as inhibition of mitochondrial metabolism at 10 uM by WST-1 assay. In kind it is functional.
Assay [4] deals with PC-3. Description: Antiinvasive activity in human PC3 cells at 100 uM by Matrigel cell invasion assay. It counts as functional. In a few lines: (§1)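 PC-3 cells (2 × 10^5) were seeded in low-serum DMEM (0.5% FBS) in the upper chamber of 24-well Matrigel inserts, with compound or DMSO. The lower well held the same 0.5% FBS medium, and cells were incubated 24 h at 37 °C in 5% CO2. Inserts were methanol-fixed, stained with 0.5% crystal violet, and non-invaded cells were wiped off. Stain was extracted in 20% acetic acid and read at 595 nm.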

The subject of assay [5] is PC-3. Description: Antiinvasive activity in human PC3 cells at 10 uM by Matrigel cell invasion assay. In kind it is functional. An outline of the steps: as §1

By IC50 is commonly meant the concentration needed to halve the response being measured. Turning to `O=C(Nc1ccccc1C(=O)Nc1ccc(Cl)cc1)c1cc(C(F)(F)F)cc(C(F)(F)F)c1`, the IC50 in assay [1] is more than 100 µM.
Usually inhibition stands for the percentage by which the read-out fell short of the control. On to `O=C(CONC(=O)c1cc(C(F)(F)F)cc(C(F)(F)F)c1)Nc1ccccc1`, for which the inhibition at 100 µM in the assay with PC-3 [2] was found to be 37%. The inhibition at 10 µM with PC-3 [3] was determined as 0%. For the same compound, the IC50 in assay [1] was 36 µM.
On the same counts, the results for `O=C(CONC(=O)c1cccc(C(F)(F)F)c1)Nc1ccc(Cl)cc1` are 58%, 0% and 27 µM.
`O=C(Nc1ccc(Cl)cc1)c1ccc(NC(=O)c2cc(C(F)(F)F)cc(C(F)(F)F)c2)cc1` yielded an inhibition at 100 µM with PC-3 [4] of 0%. In assay [1], this compound had an IC50 of more than 100 µM.
For the compound `O=C(NCCc1cn(-c2ccc(Cl)cc2)nn1)c1cc(C(F)(F)F)cc(C(F)(F)F)c1`, the IC50 in assay [1] is more than 100 µM.
Take `O=C(CCNC(=O)c1cc(C(F)(F)F)cc(C(F)(F)F)c1)Nc1ccc(Cl)cc1`: the inhibition at 100 µM with PC-3 [2] amounted to 10%. Moreover, the IC50 in assay [1] turned out to be 38 µM.
As to `O=C(c1cc(C(F)(F)F)cc(C(F)(F)F)c1)N1CCC(Nc2ccc(Cl)cc2)CC1`, the inhibition at 100 µM in the assay on PC-3 [2] is 0%. Further, in the assay on PC-3 [3], the inhibition at 10 µM worked out at 19%. The half-inhibitory concentration (IC50) in assay [1] worked out at 10.8 µM.
On to `O=C(CC1CCCCN1C(=O)c1cc(C(F)(F)F)cc(C(F)(F)F)c1)Nc1ccc(Cl)cc1` (centres undefined), for which, in the assay with PC-3 [2], the inhibition at 100 µM stood at 14%. Besides, the IC50 in assay [1] stood at 9.5 µM.
In assay [1], `O=C(CCCCNC(=O)c1cc(C(F)(F)F)cc(C(F)(F)F)c1)Nc1ccc(Cl)cc1` yielded an IC50 of more than 100 µM.
The same measure, in the same setting: next, `O=C(CONC(=O)c1cc(C(F)(F)F)cc(C(F)(F)F)c1)Nc1cccc(Cl)c1`: 5.9 µM; `O=C(N[C@@H]1CCC[C@@H]1C(=O)Nc1ccc(Cl)cc1)c1cc(C(F)(F)F)cc(C(F)(F)F)c1`: more than 100 µM.
As for `O=C(Nc1cc(C(F)(F)F)cc(C(F)(F)F)c1)C1CCN(C(=O)c2ccc(Cl)cc2)CC1`, the inhibition at 100 µM in the assay with PC-3 [2] is 88%. Moreover, in the assay on PC-3 [3], the inhibition at 10 µM worked out at 10%. Also, the IC50 in assay [1] turned out to be 10 µM.
On to `O=C(NCc1csc(-c2ccc(Cl)cc2)n1)c1cc(C(F)(F)F)cc(C(F)(F)F)c1`, for which the IC50 in assay [1] stood at 4.1 µM.
Consider `O=C(NCCCOc1ccc(Cl)cc1)c1cc(C(F)(F)F)cc(C(F)(F)F)c1`, for which testing at 100 µM in the assay on PC-3 [4] gave an inhibition of 26%. In assay [1], this compound had an IC50 of 8.9 µM.
As for `CN(C(=O)CCNC(=O)c1cc(C(F)(F)F)cc(C(F)(F)F)c1)c1ccc(Cl)cc1`, in assay [1], the 50% inhibitory concentration (IC50) is more than 100 µM.
`FC(F)(F)c1cc(CNCCCNc2ccc(Cl)cc2)cc(C(F)(F)F)c1`: in the assay on PC-3 [4], the inhibition at 100 µM is 86%. The compound further showed an IC50 in assay [1] of 9.1 µM.
On to `O=C(CONC(=O)c1ccc(C(F)(F)F)cc1)Nc1ccc(Cl)cc1`, for which the inhibition at 100 µM in the assay on PC-3 [2] was found to be 56%. Moreover, the inhibition at 10 µM with PC-3 [3] was determined as 0%. The compound further yielded an IC50 in assay [1] of 29 µM.
In turn, `O=C(CONC(=O)c1cc(C(F)(F)F)cc(C(F)(F)F)c1)Nc1ccc(Cl)cc1` returned an IC50 in assay [1] of 4.7 µM. In other words, the single-digit micromolar range.
As for `O=C(CC1CC(c2cc(C(F)(F)F)cc(C(F)(F)F)c2)=NO1)Nc1ccc(Cl)cc1` (centres undefined), the inhibition at 100 µM in the assay on PC-3 [2] worked out at 38%. In assay [1], this compound yielded an IC50 of 4.2 µM.
Take `O=C(Nc1ccc(Cl)cc1)C1CCN(C(=O)c2cc(C(F)(F)F)cc(C(F)(F)F)c2)CC1`: the IC50 in assay [1] came out at 16 µM.
Same read-out and setting: next, `O=C(CONC(=O)c1ccccc1)Nc1ccc(Cl)cc1`: more than 100 µM; `O=C(c1cc(C(F)(F)F)cc(C(F)(F)F)c1)N1CCC(=O)N(c2ccc(Cl)cc2)CC1`: more than 100 µM.
In the assay on PC-3 [4], `O=C(NCCC(=O)N1CCc2cc(Cl)ccc21)c1cc(C(F)(F)F)cc(C(F)(F)F)c1` showed an inhibition at 100 µM of 0%. In addition, in assay [1], the IC50 was found to be 13 µM. For the same compound, the “inhibition (INH)” value with PC-3 [5] turned out to be 0%.
As for `O=C(NCCCNc1ccc(Cl)cc1)c1cc(C(F)(F)F)cc(C(F)(F)F)c1`, the IC50 in assay [1] came to 5.1 µM.
In turn, `O=C(Nc1ccc(Cl)cc1)C1CCCN1C(=O)c1cc(C(F)(F)F)cc(C(F)(F)F)c1` (centres undefined) returned an inhibition at 100 µM in the assay on PC-3 [4] of 78%. The compound also had an IC50 in assay [1] of 69 µM.
As for `O=C(CCNCc1cc(C(F)(F)F)cc(C(F)(F)F)c1)Nc1ccc(Cl)cc1`, the IC50 in assay [1] came out at 8.1 µM. The same compound returned an inhibition (INH) with PC-3 [5] of 47%.
`O=C(Nc1ccc(Cl)cc1)c1cccc(NC(=O)c2cc(C(F)(F)F)cc(C(F)(F)F)c2)c1` yielded an IC50 in assay [1] of 1.7 µM.
On the same count and under the same terms, the figure for `O=C(CCc1cn(-c2cc(C(F)(F)F)cc(C(F)(F)F)c2)nn1)Nc1ccc(Cl)cc1` is more than 100 µM.
Same read-out and setting: the figure for `O=C(CNC(=O)c1cc(C(F)(F)F)cc(C(F)(F)F)c1)Nc1ccc(Cl)cc1` is 33 µM; for `O=C(CONC(=O)c1ccc(Cl)cc1)Nc1cc(C(F)(F)F)cc(C(F)(F)F)c1` it is 8.6 µM; for `O=C(CCCNC(=O)c1cc(C(F)(F)F)cc(C(F)(F)F)c1)Nc1ccc(Cl)cc1` it is 21 µM.
With `O=C(Nc1ccc(Cl)cc1)C1CCN(C(=O)c2cc(C(F)(F)F)cc(C(F)(F)F)c2)C1` (centres undefined), in the assay on PC-3 [2], the inhibition at 100 µM stood at 67%. In addition, the IC50 in assay [1] is 16.3 µM.
Consider `O=C(CCNC(=O)c1cc(C(F)(F)F)cc(C(F)(F)F)c1)NCc1ccc(Cl)cc1`, for which the IC50 in assay [1] was more than 100 µM.

For the origin of these results see ChEMBL document CHEMBL1153198, “Design, synthesis and prostate cancer cell-based studies of analogs of the Rho/MKL1 transcriptional pathway inhibitor, CCG-1423” (Bioorg Med Chem Lett, 2010).
